From ChEMBL document CHEMBL1129445 (J Med Chem, 1996)

Columns and labels:
[1] = biological target: T1, Inosine-5'-monophosphate dehydrogenase 2 (Homo sapiens, UniProt P12268); assay: Inhibition of human recombinant inosine monophosphate dehydrogenase type II.
In short: (§1)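 Reactions are run either at pH 7.4 (0.1 M K phosphate, 0.5 M KCl, 3 mM EDTA, 10 μg/mL BSA) or at pH 8.0 (0.1 M Tris-HCl, 0.1 M KCl, 3 mM EDTA, 100 μg/mL BSA). DMSO ≤10%, compounds tested up to 100 μM. IC50 from fit of fractional activity = V0/[(I/IC50)^n + 1].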

[2] = organism: Homo sapiens; assay: Inhibition of human Lymphocyte proliferation. The IC50 values were determined by interpolation using cubic spline determination.; type: functional
In short: (§2)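 Human PBMC are isolated on Ficoll from heparinized blood and plated at 2 × 10^5 cells/well in RPMI-1640 with 5% FCS. Cells are stimulated with PHA (10 μg/mL final) and given compound at time 0, at 4-6 concentrations between 0.001 and 20 μM (tested to 10 μM). Cultures run in quadruplicate for 72 h at 37 °C, 7% CO2, with [3H]thymidine (0.5 μCi/well) for the last 6 h. IC50 by cubic-spline interpolation of the means.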

[3] = biological target: T1, Inosine-5'-monophosphate dehydrogenase 2; assay: Inhibition of human recombinant type II Inosine Monophosphate Dehydrogenase. at pH 8.0
In short: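 Recombinant human type II IMPDH (12.5-25 pmol) in 0.1 M Tris-HCl pH 8.0, 0.1 M KCl, 3 mM EDTA, 100 μg/mL BSA. […] IC50 fitted with a Hill equation, fractional activity = V0/[(I/IC50)^n + 1].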

[4] = Compound was tested for inhibition of human Lymphocyte proliferation. The IC50 values were determined by interpolation using the cubic spline determination.; type: functional; in short: as §2
[5] = biological target: T1, Inosine-5'-monophosphate dehydrogenase 2; assay: Inhibition of human recombinant type II Inosine Monophosphate Dehydrogenase at 100 uM; in short: as §1
[6] = organism: Homo sapiens; assay: Compound was tested for inhibition of human Lymphocyte proliferation. The IC50 values were determined by interpolation using the cubic spline determination at 10 uM; type: functional; in short: as §2
[7] = organism: Homo sapiens; assay: Inhibition of human Lymphocyte proliferation. The IC50 values were determined by interpolation using the cubic spline determination at 10 uM; type: functional; in short: as §2
[8] = system: Mus musculus; assay: Tested for the inhibition of murine PFC response at 100 mg/kg dose; type: functional
[9] = biological target: T1, Inosine-5'-monophosphate dehydrogenase 2; assay: Compound was tested for inhibition of human recombinant type II Inosine Monophosphate Dehydrogenase. (tested to 100 and 10 uM conc); in short: as §1
[10] = organism: Mus musculus; assay: Effective dose was measured in mice as concentration required to inhibit 50% inhibition of Murine PFC response; type: functional
In short: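 Jerne plaque assay in female C3H or CD-1 mice immunized ip with SRBC on day 0, with oral daily dosing over the next 4 days. Splenic PFC per 10^6 WBC counted on day 4. ED50 read graphically from the dose-inhibition data.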

[11] = system: Mus musculus; assay: % inhibition of Murine plaque forming cells response was measured in Mice at 12.5 mg/kg dose; type: functional
[12] = system: Mus musculus; assay: % inhibition of Murine plaque forming cells response was measured in Mice at 6.25 mg/kg dose; type: functional
[13] = system: Mus musculus; assay: % inhibition of Murine plaque forming cells response was measured in Mice at 25 mg/kg dose; type: functional

SMILES | IC50 [1] [nM] | IC50 [2] [nM] | other results
C/C(=C\Cc1c(O)c2c(c(C)c1C1CC1)COC2=O)CCC(=O)O | 50.7 | 340 | –
COc1c(C)c2c(c(O)c1C/C=C(\C)CCC(=O)O)C(=O)N(C)C2 | – | – | IC50 [3]: > 100000 nM; IC50 [4]: > 10000 nM
COc1c(C)c(C)c(/C=N/O)c(O)c1C/C=C(\C)CCC(=O)O | – | – | IC50 [5]: 11900 nM; IC50 [6]: > 10000 nM
COc1c(C)c(C)c(O)c(Cl)c1C/C=C(\C)CCC(=O)O | – | – | IC50 [5]: 2880 nM; IC50 [7]: > 10000 nM
COc1c(Br)c2c(c(O)c1C/C=C(\C)CCC(=O)O)C(=O)OC2 | – | 4000 | IC50 [3]: 975 nM
COc1c(C/C=C(\C)CCC(=O)O)cc(O)c(C)c1C | – | – | IC50 [5]: > 100000 nM
COc1c(C)c2c(c(O)c1C/C=C(\C)CCC(=O)O)C(=O)NC2 | – | 1500 | IC50 [3]: 244 nM
COc1c(C)c(C)c(Cl)c(F)c1C/C=C(\C)CCC(=O)O | 437 | 7500 | inhibition in vivo at 100 mg/kg [8]: 0%
COc1c(C)c(C)c(C=O)c(O)c1C/C=C(\C)CCC(=O)O | 1120 | 10000 | –
COc1c(C)c(C)c(F)c(Cl)c1C/C=C(\C)CCC(=O)O | – | – | IC50 [5]: 11800 nM; IC50 [7]: > 10000 nM
CO/N=C/c1c(C)c(C)c(OC)c(C/C=C(\C)CCC(=O)O)c1O | – | – | IC50 [5]: 52800 nM; IC50 [6]: > 10000 nM
C/C(=C\Cc1c(O)cc(C)c(C)c1C)CCC(=O)O | – | – | IC50 [9]: > 100000 nM
C=Cc1c(C)c2c(c(O)c1C/C=C(\C)CCC(=O)O)C(=O)OC2 | 8.51 | 93 | –
CCc1c2c(c(O)c(C/C=C(\C)CCC(=O)O)c1OC)C(=O)OC2 | – | 3000 | IC50 [3]: 410 nM
COc1c(C)c2c(c(O)c1C/C=C(\C)CCC(=O)O)C(=O)CC2 | 140 | 830 | –
COc1c(C#N)c2c(c(O)c1C/C=C(\C)CCC(=O)O)C(=O)OC2 | – | > 10000 | IC50 [3]: > 100000 nM
COc1c(C)c2c(c(O)c1C/C=C(\C)CCC(=O)O)C(=O)OC2C (centres undefined) | – | 600 | IC50 [3]: 420 nM
C/C(=C\Cc1c(O)c2c(c(C)c1-c1ccccc1)COC2=O)CCC(=O)O | 130 | 2800 | –
COc1c(C)c(C)c([N+](=O)[O-])c(Cl)c1C/C=C(\C)CCC(=O)O | – | – | IC50 [5]: 1800 nM; IC50 [7]: > 10000 nM
COc1c(C)c(C)c(Br)c(N)c1C/C=C(\C)CCC(=O)O | 462 | 4100 | inhibition in vivo at 100 mg/kg [8]: 30%
COc1c(C)c(C)cc(O)c1C/C=C(\C)CCC(=O)O | 51800 | – | –
COc1cc2c(c(O)c1C/C=C(\C)CCC(=O)O)C(=O)OC2 | – | – | IC50 [3]: 515 nM
COc1c(C)c(C)cc(Cl)c1C/C=C(\C)CCC(=O)O | – | – | IC50 [5]: 18800 nM; IC50 [7]: > 10000 nM

The next lines start with results.

IC50 [1] [nM] | SMILES | IC50 [2] [nM] | other results
1220 | COc1c(C/C=C(\C)CCC(=O)O)cc([N+](=O)[O-])c(C)c1C | 9500 | –
11900 | COc1c(C)c(C)c(OC)c(C/C=C(\C)CCC(=O)O)c1O | – | –
763 | C/C(=C\Cc1c(C)c(C)c(C)c(Br)c1N)CCC(=O)O | – | –
489 | COc1c(C)c(C)c(Cl)c(N)c1C/C=C(\C)CCC(=O)O | 4100 | inhibition in vivo at 100 mg/kg [8]: 42%
14800 | COc1c(C)c(C)c(C#N)c(N)c1C/C=C(\C)CCC(=O)O | 4100 | –
12.6 | CCc1c(C)c2c(c(O)c1C/C=C(\C)CCC(=O)O)C(=O)OC2 | 57 | ED50 [10]: 9 mg/kg; inhibition in vivo at 12.5 mg/kg [11]: 73%; inhibition in vivo at 6.25 mg/kg [12]: 25%; inhibition in vivo at 25 mg/kg [13]: 93%
121 | COc1c(C)c2c(c(O)c1C/C=C(\C)CCC(=O)O)C(=O)SC2 | 1700 | –
15500 | C/C(=C\Cc1c(O)c2c(c(C)c1C#N)COC2=O)CCC(=O)O | > 10000 | –
184 | COc1c(C)c(C)c([N+](=O)[O-])c(O)c1C/C=C(\C)CCC(=O)O | – | –
